Holding throughout (assay type): functional
In one test the test system is Escherichia coli. The test can be described thus: Antibacterial activity against Escherichia coli IAM1257. In outline:
(§1)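 Broth microdilution MIC. Bacteria grown 16 h on BHI agar, suspended in MH broth at about (3-6) × 10^6 cfu/mL. Test materials applied at 20–100 mg/mL (as stated, before dilution), serially 2-fold diluted, then mixed with the bacterial suspension. Incubated 24 h at 37°C before MIC read-out. Positive controls: ampicillin for S. aureus and E. coli, penicillin G for P. aeruginosa.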

Another test relates to Pseudomonas aeruginosa. The test can be described thus: Antibacterial activity against Pseudomonas aeruginosa IAM1058. In outline: as §1
A further test concerns Botrytis cinerea. The test can be described thus: Antifungal activity against Botrytis cinerea IAM1069.
Another test deals with Staphylococcus aureus. The test can be described thus: Antibacterial activity against Staphylococcus aureus IAM1011. In outline:
as §1

In another test the test system is Candida albicans. The test can be described thus: Antifungal activity against Candida albicans IAM1099.

Values after ≈ are worked out from the molar mass of the structure shown.

Regarding `O=c1oc2cc(O)ccc2c(O)c1-c1ccc(O[C@@H]2O[C@H](CO)[C@@H](O)[C@H](O)[C@H]2O)cc1O`, the minimum inhibitory concentration (MIC) was determined as 128 µg/mL (≈ 285 µM) against Escherichia coli; 256 µg/mL (≈ 571 µM) in the test on Pseudomonas aeruginosa; 1020 µg/mL (≈ 2280 µM) with Botrytis cinerea; 128 µg/mL (≈ 285 µM) against Staphylococcus aureus; 512 µg/mL (≈ 1140 µM) against Candida albicans.
In the case of `CC1(C)S[C@@H]2[C@H](NC(=O)[C@H](N)c3ccccc3)C(=O)N2[C@H]1C(=O)O` [AMPICILLIN], the MIC with Escherichia coli was 1 µg/mL (≈ 2.86 µM); in the test on Staphylococcus aureus, below 0.5 µg/mL.
For `O=c1oc2cc(O)ccc2c(O)c1-c1ccc(O)cc1O` [ASPHODELIN A], the MIC amounted to 4 µg/mL (≈ 14 µM) in the test on Escherichia coli; 8 µg/mL (≈ 27.9 µM) in the test with Pseudomonas aeruginosa; 128 µg/mL (≈ 447 µM) in the test with Botrytis cinerea; 16 µg/mL (≈ 55.9 µM) against Staphylococcus aureus; 64 µg/mL (≈ 224 µM) with Candida albicans.
For `CC1(C)S[C@@H]2[C@H](NC(=O)Cc3ccccc3)C(=O)N2[C@H]1C(=O)O` [PENICILLIN G], in the test with Pseudomonas aeruginosa, the MIC was found to be 1 µg/mL (≈ 2.99 µM).
With NYSTATIN, the Activity with Botrytis cinerea is below 0.5 µg/mL. The MIC in the test with Candida albicans is below 0.5 µg/mL.

Values taken from ChEMBL document CHEMBL1139213, “Antimicrobial arylcoumarins from Asphodelus microcarpus” (2007).
